As usually defined, the EC50 is the midpoint of the concentration-response curve.

We go through 14 compounds from ChEMBL document CHEMBL3102805, “Truncated Orexin Peptides: Structure-Activity Relationship Studies” (ACS Med Chem Lett, 2013).

For one experiment, the species on record is Homo sapiens. As to the kind of experiment: Selectivity ratio of EC50 for human OX2 receptor to EC50 for human OX1 receptor.
In experiment [1] the target is T1, Orexin/Hypocretin receptor type 1 (Homo sapiens, UniProt O43613).
T1 sequence (O43613 whole entry): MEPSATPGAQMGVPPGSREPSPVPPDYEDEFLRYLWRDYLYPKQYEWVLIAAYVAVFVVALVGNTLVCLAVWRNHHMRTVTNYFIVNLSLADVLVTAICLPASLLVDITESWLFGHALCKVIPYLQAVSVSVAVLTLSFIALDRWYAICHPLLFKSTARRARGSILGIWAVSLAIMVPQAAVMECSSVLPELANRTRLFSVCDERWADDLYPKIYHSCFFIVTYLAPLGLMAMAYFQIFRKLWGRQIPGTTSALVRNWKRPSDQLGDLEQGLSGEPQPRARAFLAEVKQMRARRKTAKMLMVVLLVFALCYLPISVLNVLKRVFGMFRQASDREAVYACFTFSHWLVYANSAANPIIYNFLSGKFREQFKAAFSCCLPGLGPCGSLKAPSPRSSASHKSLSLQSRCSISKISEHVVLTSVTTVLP
Kind of experiment: Agonist activity at human OX1 receptor overexpressed in CHO-RD-HGA16 cells assessed as calcium mobilization after 15 mins by fluorescence assay. In kind it is functional, cell-based. The essentials: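 EC50 from 8-point half-log concentration-response curves. Values are means of at least three independent experiments in duplicate, with SEM, or means of two independent duplicate experiments.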

In the next experiment the target is T2, Orexin receptor type 2 (Homo sapiens, UniProt O43614).
T2 sequence (O43614 whole entry): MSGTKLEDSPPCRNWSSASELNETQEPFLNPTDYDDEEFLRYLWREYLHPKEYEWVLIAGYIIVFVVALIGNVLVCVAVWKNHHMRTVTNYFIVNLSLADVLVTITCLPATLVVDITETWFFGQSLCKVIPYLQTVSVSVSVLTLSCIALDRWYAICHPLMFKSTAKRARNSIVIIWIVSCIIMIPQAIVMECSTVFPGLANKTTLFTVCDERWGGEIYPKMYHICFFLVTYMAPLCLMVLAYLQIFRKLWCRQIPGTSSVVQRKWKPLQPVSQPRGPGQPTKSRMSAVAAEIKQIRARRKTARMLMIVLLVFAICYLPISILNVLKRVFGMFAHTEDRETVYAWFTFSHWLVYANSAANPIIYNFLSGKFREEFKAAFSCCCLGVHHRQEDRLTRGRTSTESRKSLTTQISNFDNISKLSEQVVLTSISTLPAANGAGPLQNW
Kind of experiment: Agonist activity at human OX2 receptor overexpressed in CHO-RD-HGA16 cells assessed as calcium mobilization after 15 mins by fluorescence assay. In kind it is functional, cell-based. (A change in cytosolic calcium serves as a functional read-out for many receptors and channels.)

Where a SMILES comes first, the peptide text is derived from it.

With `CC[C@H](C)[C@H](NC(=O)CNC(=O)[C@H](C)NC(=O)[C@@H](C)NC(=O)[C@H](Cc1cnc[nH]1)NC(=O)[C@H](CC(N)=O)NC(=O)CNC(=O)[C@H](C)NC(=O)CNC(=O)[C@H](Cc1cnc[nH]1)NC(=O)[C@H](CC(C)C)NC(=O)[C@H](CC(C)C)NC(=O)[C@H](CCC(=O)O)NC(=O)[C@@H](N)Cc1ccc(O)cc1)C(=O)N[C@@H](CC(C)C)C(=O)N[C@H](C(=O)N[C@@H](CC(C)C)C(N)=O)[C@@H](C)O`, the Ratio EC50 in the experiment filed under Homo sapiens worked out at 0.7. Besides, the half-maximal effective concentration (EC50) in experiment [1] was 1.9 µM; on Orexin receptor type 2 it was 1.25 µM.
Turning to `CC[C@H](C)[C@H](NC(=O)CNC(=O)[C@H](C)NC(=O)[C@H](C)NC(=O)[C@H](Cc1cnc[nH]1)NC(=O)[C@H](CC(N)=O)NC(=O)CNC(=O)[C@H](C)NC(=O)CNC(=O)[C@H](Cc1cnc[nH]1)NC(=O)[C@H](CC(C)C)NC(=O)[C@H](CC(C)C)NC(=O)[C@H](CCC(=O)O)NC(=O)[C@@H]1CCCN1)C(=O)N[C@@H](CC(C)C)C(=O)N[C@H](C(=O)N[C@@H](CC(C)C)C(N)=O)[C@@H](C)O` (H-PELLHGAGNHAAGILTL-NH2), in the experiment filed under Homo sapiens, the Ratio EC50 came out at 2.4. Further, the EC50 stood at 1.37 µM in experiment [1] and 3.25 µM at Orexin receptor type 2.
On the same counts, the results for `CC[C@H](C)[C@H](NC(=O)CNC(=O)[C@H](C)NC(=O)[C@H](C)NC(=O)[C@H](Cc1cnc[nH]1)NC(=O)[C@H](CC(N)=O)NC(=O)CNC(=O)[C@H](C)NC(=O)CNC(=O)[C@H](Cc1cnc[nH]1)NC(=O)[C@H](C)NC(=O)[C@H](CC(C)C)NC(=O)[C@H](CCC(=O)O)NC(=O)[C@@H](N)Cc1ccc(O)cc1)C(=O)N[C@@H](CC(C)C)C(=O)N[C@H](C(=O)N[C@@H](CC(C)C)C(N)=O)[C@@H](C)O` (H-YELAHGAGNHAAGILTL-NH2) are 2.4, 3.23 µM and 7.85 µM.
Consider `CC[C@H](C)[C@H](NC(=O)CNC(=O)[C@H](C)NC(=O)[C@H](C)NC(=O)[C@@H](Cc1cnc[nH]1)NC(=O)[C@H](CC(N)=O)NC(=O)CNC(=O)[C@H](C)NC(=O)CNC(=O)[C@H](Cc1cnc[nH]1)NC(=O)[C@H](CC(C)C)NC(=O)[C@H](CC(C)C)NC(=O)[C@H](CCC(=O)O)NC(=O)[C@@H](N)Cc1ccc(O)cc1)C(=O)N[C@@H](CC(C)C)C(=O)N[C@H](C(=O)N[C@@H](CC(C)C)C(N)=O)[C@@H](C)O`, for which the Ratio EC50 in the experiment listed under Homo sapiens was 0.3. In addition, the EC50 in experiment [1] stood at 5.7 µM; on Orexin receptor type 2, 1.76 µM.
On the same counts, the results for `CC[C@H](C)[C@H](NC(=O)CNC(=O)[C@H](C)NC(=O)[C@H](C)NC(=O)[C@H](Cc1cnc[nH]1)NC(=O)[C@H](CC(N)=O)NC(=O)CNC(=O)[C@H](C)NC(=O)CNC(=O)[C@H](Cc1cnc[nH]1)NC(=O)[C@H](CC(C)C)NC(=O)[C@@H](CC(C)C)NC(=O)[C@H](CCC(=O)O)NC(=O)[C@@H](N)Cc1ccc(O)cc1)C(=O)N[C@@H](CC(C)C)C(=O)N[C@H](C(=O)N[C@@H](CC(C)C)C(N)=O)[C@@H](C)O` are 0.5, 0.526 µM and 0.263 µM.
On the same counts, the results for `CC[C@H](C)[C@H](NC(=O)CNC(=O)[C@H](C)NC(=O)[C@H](C)NC(=O)[C@H](Cc1cnc[nH]1)NC(=O)[C@H](CC(N)=O)NC(=O)CNC(=O)[C@H](C)NC(=O)CNC(=O)[C@H](Cc1cnc[nH]1)NC(=O)[C@H](CC(C)C)NC(=O)[C@H](CC(C)C)NC(=O)[C@H](CCC(=O)O)NC(=O)[C@H](C)N)C(=O)N[C@@H](CC(C)C)C(=O)N[C@H](C(=O)N[C@@H](CC(C)C)C(N)=O)[C@@H](C)O` (H-AELLHGAGNHAAGILTL-NH2) are 2.5, 1.91 µM and 4.82 µM.
On to `CC[C@H](C)[C@H](NC(=O)CNC(=O)[C@H](C)NC(=O)[C@H](C)NC(=O)[C@H](Cc1cnc[nH]1)NC(=O)[C@H](CC(N)=O)NC(=O)CNC(=O)[C@H](C)NC(=O)CNC(=O)[C@H](Cc1cnc[nH]1)NC(=O)[C@@H](CC(C)C)NC(=O)[C@H](CC(C)C)NC(=O)[C@H](CCC(=O)O)NC(=O)[C@@H](N)Cc1ccc(O)cc1)C(=O)N[C@@H](CC(C)C)C(=O)N[C@H](C(=O)N[C@@H](CC(C)C)C(N)=O)[C@@H](C)O`, for which, in the experiment listed under Homo sapiens, the Ratio EC50 came to 0.3. Besides, the EC50 in experiment [1] worked out at 0.535 µM; at Orexin receptor type 2, 0.156 µM.
On the same counts, the results for `CC[C@H](C)[C@H](NC(=O)CNC(=O)[C@H](C)NC(=O)[C@H](C)NC(=O)[C@H](Cc1cnc[nH]1)NC(=O)[C@H](CC(N)=O)NC(=O)CNC(=O)[C@H](C)NC(=O)CNC(=O)[C@H](Cc1cnc[nH]1)NC(=O)[C@H](CC(C)C)NC(=O)[C@H](CC(C)C)NC(=O)[C@@H]1CCCN1C(=O)[C@@H](N)Cc1ccc(O)cc1)C(=O)N[C@@H](CC(C)C)C(=O)N[C@H](C(=O)N[C@@H](CC(C)C)C(N)=O)[C@@H](C)O` (H-YPLLHGAGNHAAGILTL-NH2) are 5.1, 0.143 µM and 0.729 µM.
On the same counts, the results for `CC[C@H](C)[C@H](NC(=O)CNC(=O)[C@H](C)NC(=O)[C@H](C)NC(=O)[C@H](Cc1cnc[nH]1)NC(=O)[C@H](CC(N)=O)NC(=O)CNC(=O)[C@H](C)NC(=O)CNC(=O)[C@H](Cc1cnc[nH]1)NC(=O)[C@H](CC(C)C)NC(=O)[C@H](CC(C)C)NC(=O)[C@H](CCC(=O)O)NC(=O)[C@H](N)Cc1ccc(O)cc1)C(=O)N[C@@H](CC(C)C)C(=O)N[C@H](C(=O)N[C@@H](CC(C)C)C(N)=O)[C@@H](C)O` are 2.4, 1.36 µM and 3.22 µM.
On the same counts, the results for `CC[C@H](C)[C@H](NC(=O)CNC(=O)[C@H](C)NC(=O)[C@H](C)NC(=O)[C@H](Cc1cnc[nH]1)NC(=O)[C@H](CC(N)=O)NC(=O)CNC(=O)[C@H](C)NC(=O)[C@@H]1CCCN1C(=O)[C@H](Cc1cnc[nH]1)NC(=O)[C@H](CC(C)C)NC(=O)[C@H](CC(C)C)NC(=O)[C@H](CCC(=O)O)NC(=O)[C@@H](N)Cc1ccc(O)cc1)C(=O)N[C@@H](CC(C)C)C(=O)N[C@H](C(=O)N[C@@H](CC(C)C)C(N)=O)[C@@H](C)O` (H-YELLHPAGNHAAGILTL-NH2) are 0.9, 2.48 µM and 2.18 µM.
Turning to `CC[C@H](C)[C@H](NC(=O)CNC(=O)[C@H](C)NC(=O)[C@H](C)NC(=O)[C@H](Cc1cnc[nH]1)NC(=O)[C@H](CC(N)=O)NC(=O)CNC(=O)[C@H](C)NC(=O)CNC(=O)[C@@H]1CCCN1C(=O)[C@H](CC(C)C)NC(=O)[C@H](CC(C)C)NC(=O)[C@H](CCC(=O)O)NC(=O)[C@@H](N)Cc1ccc(O)cc1)C(=O)N[C@@H](CC(C)C)C(=O)N[C@H](C(=O)N[C@@H](CC(C)C)C(N)=O)[C@@H](C)O` (H-YELLPGAGNHAAGILTL-NH2), the Ratio EC50 in the experiment listed under Homo sapiens came to 1.7. The values for the EC50 (in experiment [1]; at Orexin receptor type 2) were 1.2 µM and 1.99 µM, respectively.
On the same counts, the results for `CC[C@H](C)[C@H](NC(=O)CNC(=O)[C@H](C)NC(=O)[C@H](C)NC(=O)[C@H](Cc1cnc[nH]1)NC(=O)[C@H](CC(N)=O)NC(=O)CNC(=O)[C@H](C)NC(=O)CNC(=O)[C@H](C)NC(=O)[C@H](CC(C)C)NC(=O)[C@H](CC(C)C)NC(=O)[C@H](CCC(=O)O)NC(=O)[C@@H](N)Cc1ccc(O)cc1)C(=O)N[C@@H](CC(C)C)C(=O)N[C@H](C(=O)N[C@@H](CC(C)C)C(N)=O)[C@@H](C)O` (H-YELLAGAGNHAAGILTL-NH2) are 3.9, 0.493 µM and 1.91 µM.
Regarding `CC[C@H](C)[C@H](NC(=O)CNC(=O)[C@H](C)NC(=O)[C@H](C)NC(=O)[C@H](Cc1cnc[nH]1)NC(=O)[C@H](CC(N)=O)NC(=O)CNC(=O)[C@H](C)NC(=O)CNC(=O)[C@H](Cc1cnc[nH]1)NC(=O)[C@@H]1CCCN1C(=O)[C@H](CC(C)C)NC(=O)[C@H](CCC(=O)O)NC(=O)[C@@H](N)Cc1ccc(O)cc1)C(=O)N[C@@H](CC(C)C)C(=O)N[C@H](C(=O)N[C@@H](CC(C)C)C(N)=O)[C@@H](C)O` (H-YELPHGAGNHAAGILTL-NH2), in the experiment listed under Homo sapiens, the Ratio EC50 was found to be 1.4. Besides, the EC50 turned out to be 1.13 µM in experiment [1] and 1.61 µM on Orexin receptor type 2.
On the same counts, the results for `CC[C@H](C)[C@H](NC(=O)CNC(=O)[C@H](C)NC(=O)[C@H](C)NC(=O)[C@H](Cc1cnc[nH]1)NC(=O)[C@H](CC(N)=O)NC(=O)CNC(=O)[C@H](CO)NC(=O)[C@H](C)NC(=O)[C@H](CCC(N)=O)NC(=O)[C@H](CC(C)C)NC(=O)[C@H](CC(C)C)NC(=O)[C@H](CCCNC(=N)N)NC(=O)[C@H](CCC(N)=O)NC(=O)[C@H](CC(C)C)NC(=O)[C@@H](N)CCCNC(=N)N)C(=O)N[C@@H](CC(C)C)C(=O)N[C@H](C(=O)N[C@@H](CCSC)C(N)=O)[C@@H](C)O` (H-RLQRLLQASGNHAAGILTM-NH2) are 0.7, 0.144 µM and 0.0993 µM.
